From ChEMBL document CHEMBL5712903, “Limitations of current in vitro models for testing the clinical potential of epigenetic inhibitors for treatment of pediatric ependymoma” (Oncotarget, 2018)
Activity calls are given as the source filed them. No cut-off for these calls is given here.

What was measured:
[1] = target: Histone-lysine N-methyltransferase EZH2 (Homo sapiens) (UniProt Q15910); experiment: Inhibition of EZH2 in human EPN9 cells assessed as increase in cell death incubated for 120 hrs by LDH release assay; format: cell-based
Method in brief: (§1)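 GSK343 or vehicle was added to cells plated in 96 wells the previous day. Drug was replenished after 72 hrs, and cell death was measured by LDH release kit at 120 hrs. Each condition in triplicate, three independent repeats.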

[2] = target: Histone-lysine N-methyltransferase EZH2 (Homo sapiens) (UniProt Q15910); experiment: Inhibition of EZH2 in human EPN1 cells assessed as increase in cell death incubated for 120 hrs by LDH release assay; format: cell-based; method in brief: as §1
[3] = target: Histone-lysine N-methyltransferase EZH2 (Homo sapiens) (UniProt Q15910); experiment: Inhibition of EZH2 in human BXD-1425EPN cells assessed as increase in cell death incubated for 120 hrs by LDH release assay; format: cell-based; method in brief: as §1
[4] = target: Histone-lysine N-methyltransferase EZH2 (Homo sapiens) (UniProt Q15910); experiment: Inhibition of EZH2 in human DKFZ-EP1 cells assessed as increase in cell death incubated for 120 hrs by LDH release assay; format: cell-based; method in brief: as §1
[5] = target: Histone-lysine N-methyltransferase EZH2 (Homo sapiens) (UniProt Q15910); experiment: Inhibition of EZH2 in human DKFZ-EP1 cells assessed as increase in decitabine induced cytotoxicity at 2.5 to 40 uM measured after 96 hrs in presence of decitabine by MTT assay; format: cell-based; conditions: dose 2.5-40 µM
Method in brief: (§2)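 Cells were pretreated 48 hrs with decitabine, then GSK343 was added and incubation continued for a further 96 hrs before MTT viability was read. Drugs were at a fixed ratio from single-agent IC50s (0.125–4 times IC50). Triplicates, three independent repeats, % versus vehicle.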

[6] = target: Histone-lysine N-methyltransferase EZH2 (Homo sapiens) (UniProt Q15910); experiment: Inhibition of EZH2 in human BXD-1425EPN cells assessed as increase in decitabine induced cytotoxicity at 2.5 to 80 uM measured after 96 hrs in presence of decitabine by MTT assay; format: cell-based; conditions: dose 2.5-80 µM; method in brief: as §2
[7] = target: Histone-lysine N-methyltransferase EZH2 (Homo sapiens) (UniProt Q15910); experiment: Inhibition of EZH2 in human EPN1 cells assessed as increase in decitabine induced cytotoxicity at 2.5 to 80 uM measured after 96 hrs in presence of decitabine by MTT assay; format: cell-based; conditions: dose 2.5-80 µM; method in brief: as §2
[8] = target: Histone-lysine N-methyltransferase EZH2 (Homo sapiens) (UniProt Q15910); experiment: Inhibition of EZH2 in human EPN9 cells assessed as increase in decitabine induced cytotoxicity at 2.5 to 80 uM measured after 96 hrs in presence of decitabine by MTT assay; format: cell-based; conditions: dose 2.5-80 µM; method in brief: as §2
[9] = Cytotoxicity against human fetal NSC assessed as reduction in cell vaibility incubated for 48 hrs by alamar blue assay; conditions: human fetal neural stem cells (NSC)
[10] = target: Histone-lysine N-methyltransferase EZH2 (Homo sapiens) (UniProt Q15910); experiment: Inhibition of EZH2 in human EPN1 cells assessed as decrease in cell viability at 2.5 to 80 uM incubated for 72 hrs in presence of vorinostat by MTT assay; conditions: dose 2.5-80 µM
[11] = target: Histone-lysine N-methyltransferase EZH2 (Homo sapiens) (UniProt Q15910); experiment: Inhibition of EZH2 in human BXD-1425EPN cells assessed as decrease in cell viability at 2.5 to 80 uM incubated for 72 hrs in presence of vorinostat by MTT assay; conditions: dose 2.5-80 µM
[12] = Antiproliferative activity against human BXD-1425EPN cells assessed as reduction in cell viability incubated for 144 hrs by MTT assay; format: functional, cell-based
Method in brief: (§3)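 Ependymoma cells were seeded in 96-well plates and left overnight, then given decitabine or DMSO vehicle. Decitabine was replenished at 24 and 48 hrs, and MTT viability was read 144 hrs after the start. BXD-1425EPN and DKFZ-EP1 were grown in DMEM with 10% FBS; EPN1, EPN8, EPN9 and EPN10 in DMEM with 15% FBS. Triplicates, three independent repeats, % viable versus vehicle; IC50 estimated from dose-response curves.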

[13] = Antiproliferative activity against human DKFZ-EP1 cells assessed as reduction in cell viability incubated for 144 hrs by MTT assay; format: functional, cell-based; conditions: DKFZ-EP1, 144 h; method in brief: as §3
[14] = Antiproliferative activity against human EPN1 cells assessed as reduction in cell viability incubated for 144 hrs by MTT assay; format: functional, cell-based; conditions: EPN1, 144 h; method in brief: as §3
[15] = Antiproliferative activity against human EPN8 cells assessed as reduction in cell viability incubated for 144 hrs by MTT assay; format: functional, cell-based; conditions: EPN8, 144 h; method in brief: as §3
[16] = Antiproliferative activity against human EPN9 cells assessed as reduction in cell viability incubated for 144 hrs by MTT assay; format: functional, cell-based; conditions: EPN9, 144 h; method in brief: as §3
[17] = Antiproliferative activity against human EPN10 cells assessed as reduction in cell viability incubated for 144 hrs by MTT assay; format: functional, cell-based; conditions: EPN10, 144 h; method in brief: as §3
BXD-1425EPN = experiment: Induction of cell death in human BXD-1425EPN cells incubated for 144 hrs by LDH release assay; format: functional, cell-based
Method in brief: (§4)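 LDH cytotoxicity kit read-out of cell death after 144 hrs of decitabine or vehicle exposure. Cells were plated in 96 wells and left overnight before dosing, with decitabine replenished at 24 and 48 hrs. Triplicates in three independent repeats. All drugs were dissolved in DMSO.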

DKFZ-EP1 = experiment: Induction of cell death in human DKFZ-EP1 cells incubated for 144 hrs by LDH release assay; format: functional, cell-based; method in brief: as §4
EPN1 = experiment: Induction of cell death in human EPN1 cells incubated for 144 hrs by LDH release assay; format: functional, cell-based; method in brief: as §4
EPN9 = experiment: Induction of cell death in human EPN9 cells incubated for 144 hrs by LDH release assay; format: functional, cell-based; method in brief: as §4

Chain of Histone-lysine N-methyltransferase EZH2 (Homo sapiens) (Q15910 whole entry, looked up): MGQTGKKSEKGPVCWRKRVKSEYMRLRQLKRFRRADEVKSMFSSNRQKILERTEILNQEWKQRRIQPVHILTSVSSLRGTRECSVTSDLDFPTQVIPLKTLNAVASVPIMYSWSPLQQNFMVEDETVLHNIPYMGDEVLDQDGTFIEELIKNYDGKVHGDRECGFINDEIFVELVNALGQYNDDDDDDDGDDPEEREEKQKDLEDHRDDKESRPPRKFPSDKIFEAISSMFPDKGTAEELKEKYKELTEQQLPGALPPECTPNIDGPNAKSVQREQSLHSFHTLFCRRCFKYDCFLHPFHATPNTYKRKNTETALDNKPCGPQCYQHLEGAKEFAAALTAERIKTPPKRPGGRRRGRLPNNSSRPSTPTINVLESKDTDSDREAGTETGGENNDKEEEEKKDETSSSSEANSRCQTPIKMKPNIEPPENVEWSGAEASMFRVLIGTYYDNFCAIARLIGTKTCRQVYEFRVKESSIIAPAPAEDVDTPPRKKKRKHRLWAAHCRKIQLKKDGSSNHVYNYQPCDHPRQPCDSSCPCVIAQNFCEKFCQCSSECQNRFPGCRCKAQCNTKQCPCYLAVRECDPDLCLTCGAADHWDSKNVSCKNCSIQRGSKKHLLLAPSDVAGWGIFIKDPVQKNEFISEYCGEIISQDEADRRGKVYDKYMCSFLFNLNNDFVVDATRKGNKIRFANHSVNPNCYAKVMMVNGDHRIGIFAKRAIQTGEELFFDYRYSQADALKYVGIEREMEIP

## CCCc1cc(C)[nH]c(=O)c1CNC(=O)c1cc(-c2ccnc(N3CCN(C)CC3)c2)cc2c1cnn2C(C)C
[1]
  inhibition: Active
[2]
  inhibition: Active
[3]
  inhibition: Active
[4]
  inhibition: Active
[5]
  inhibition: inactive
[6]
  inhibition: inactive
[7]
  inhibition: inactive
[8]
  inhibition: inactive
[9]
  IC50 at 48 h: 9000 nM
[10]
  inhibition: Active
[11]
  inhibition: Active

## Nc1ncn([C@H]2C[C@H](O)[C@@H](CO)O2)c(=O)n1 [DECITABINE]
[12]
  IC50: 400 nM
[13]
  IC50: ≥ 50 nM
[14]
  IC50: ≥ 50 nM
[15]
  IC50: 50 nM
[16]
  IC50: ≥ 50 nM
[17]
  IC50: ≥ 50 nM
BXD-1425EPN
  Activity: inactive
DKFZ-EP1
  Activity: inactive
EPN1
  Activity: inactive
EPN9
  Activity: inactive

## Cc1[nH]c2ccccc2c1CCNCc1ccc(/C=C/C(=O)NO)cc1 [PANOBINOSTAT]
[9]
  IC50 at 48 h: 80 nM
